Measured values from ChEMBL document CHEMBL3758106, “Antitumor Activity of Americanin A Isolated from the Seeds of Phytolacca americana by Regulating the ATM/ATR Signaling Pathway and the Skp2-p27 Axis in Human Colon Cancer Cells” (J Nat Prod, 2015).
Activity calls are given as the source filed them. The calls are words filed in the database; no cut-off is given here.

Tests used:
HCT-116 [1] = assay: Induction of cell cycle arrest in human HCT116 cells assessed as accumulation at G0/G1 phase at 15 uM after 48 hrs by propidium iodide staining-based flow cytometric analysis in presence of RNase A (reference value: 54.3%); format: functional
HCT-116 [2] = assay: Induction of apoptosis in human HCT116 cells assessed as dead cells at 7.5 uM after 48 hrs by annexin V-FITC/propidium iodide staining-based flow cytometric analysis (reference value: 2%); format: functional
HCT-116 [3] = assay: Induction of apoptosis in human HCT116 cells assessed as early apoptotic cells at 30 uM after 48 hrs by annexin V-FITC/propidium iodide staining-based flow cytometric analysis (reference value: 1.6%); format: functional
HCT-116 [4] = assay: Induction of apoptosis in human HCT116 cells assessed as decrease in Bcl-xL expression at 7.5 to 30 uM after 48 hrs by Western blot analysis; format: functional, cell-based
Method in brief: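 HCT116 cells exposed 48 h; Western blot of RIPA lysates (BCA quantification, SDS-PAGE, PVDF, overnight primary antibodies at 4 °C, HRP secondary, ECL).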

HCT-116 [5] = assay: Induction of reactive oxygen species in human HCT116 cells at 30 uM after 48 hrs by DCFH-DA staining-based flow cytometric analysis (reference value: 5.1%); format: functional
Method in brief: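 HCT116 cells seeded overnight, then exposed to test compounds, alone or with NAC, for 48 h in complete medium. Loaded with 20 μM DCFH-DA for 30 min; intracellular ROS in 20 000 cells per group read by flow cytometry as histograms.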

HCT-116 [6] = assay: Induction of apoptosis in human HCT116 cells assessed as viable cells at 30 uM after 48 hrs by annexin V-FITC/propidium iodide staining-based flow cytometric analysis (reference value: 87.4%); format: functional; settings: HCT-116, 48 h, read-out: Activity
HCT-116 [7] = assay: Induction of apoptosis in human HCT116 cells assessed as early apoptotic cells at 30 uM after 48 hrs by annexin V-FITC/propidium iodide staining-based flow cytometric analysis in presence of NAC (reference value: 1.1%); format: functional
HCT-116 [8] = assay: Induction of cell cycle arrest in human HCT116 cells assessed as accumulation at G2/M phase at 15 uM after 24 hrs by propidium iodide staining-based flow cytometric analysis in presence of RNase A (reference value: 20.6%); format: functional
[9] = Downregulation of cyclin B1 expression in human HCT116 cells at 7.5 to 30 uM after 24 hrs by Western blot analysis; format: functional, cell-based; settings: HCT-116
Method in brief: (§1)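 HCT116 cells exposed 24 h in complete medium; lysed in RIPA buffer (pH 8.0), protein by BCA, equal loads run on 8–13% SDS-PAGE, PVDF transfer, blocked in 5% BSA/TBST, primary antibodies overnight at 4 °C, HRP secondaries 2 h RT, ECL detection; β-actin as loading control.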

[10] = Downregulation of phosphorylated cyclin B1 at Ser147 expression in human HCT116 cells at 7.5 to 30 uM after 24 hrs by Western blot analysis; format: functional, cell-based; settings: HCT-116; method in brief: as §1
[11] = Downregulation of CDK2 expression in human HCT116 cells at 7.5 to 30 uM after 24 hrs by Western blot analysis; format: functional, cell-based; settings: HCT-116; method in brief: as §1
[12] = molecular target: Cyclin-dependent kinase inhibitor 1B/S-phase kinase-associated protein 2 (Homo sapiens) (UniProt Q13309+P46527); assay: Inhibition of Skp2/p27 protein interaction in human HCT116 cells after 24 hrs by immunoprecipitation assay; format: cell-based; settings: HCT-116
Method in brief: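 Protein measured by Bradford. Equal protein incubated with Protein G sepharose and the capture antibody (anti-p53, anti-Cul-1 or anti-Skp2) overnight at 4 °C. Bead eluates boiled in Laemmli/2-mercaptoethanol and analysed by Western blot.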

SW480 = assay: Antiproliferative activity against human SW480 cells after 24 to 72 hrs by SRB assay; format: functional, cell-based
Method in brief: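 Cells grown in 96-well plates (RPMI 1640; MRC-5 in MEM, 10% FBS, antibiotics) with compound […]; fixed in 10% TCA 30 min at 4 °C, stained 0.4% SRB in 1% acetic acid 1 h, dye dissolved in 10 mM Tris pH 10.0, A515 read; viability as % of solvent control, IC50 by nonlinear regression; mean of three independent experiments.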

HCT-116 [13] = assay: Induction of cell cycle arrest in human HCT116 cells assessed as accumulation at sub-G1 phase after 24 hrs by propidium iodide staining-based flow cytometric analysis in presence of RNase; format: functional

Chain of Cyclin-dependent kinase inhibitor 1B/S-phase kinase-associated protein 2 (Homo sapiens) (P46527 whole entry, looked up): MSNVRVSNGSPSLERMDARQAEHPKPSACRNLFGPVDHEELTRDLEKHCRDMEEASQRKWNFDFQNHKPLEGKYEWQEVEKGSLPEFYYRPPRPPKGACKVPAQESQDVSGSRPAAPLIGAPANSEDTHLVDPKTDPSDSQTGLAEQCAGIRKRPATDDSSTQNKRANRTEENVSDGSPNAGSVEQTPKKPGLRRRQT
Chain of Cyclin-dependent kinase inhibitor 1B/S-phase kinase-associated protein 2 (Homo sapiens) (Q13309 whole entry, looked up): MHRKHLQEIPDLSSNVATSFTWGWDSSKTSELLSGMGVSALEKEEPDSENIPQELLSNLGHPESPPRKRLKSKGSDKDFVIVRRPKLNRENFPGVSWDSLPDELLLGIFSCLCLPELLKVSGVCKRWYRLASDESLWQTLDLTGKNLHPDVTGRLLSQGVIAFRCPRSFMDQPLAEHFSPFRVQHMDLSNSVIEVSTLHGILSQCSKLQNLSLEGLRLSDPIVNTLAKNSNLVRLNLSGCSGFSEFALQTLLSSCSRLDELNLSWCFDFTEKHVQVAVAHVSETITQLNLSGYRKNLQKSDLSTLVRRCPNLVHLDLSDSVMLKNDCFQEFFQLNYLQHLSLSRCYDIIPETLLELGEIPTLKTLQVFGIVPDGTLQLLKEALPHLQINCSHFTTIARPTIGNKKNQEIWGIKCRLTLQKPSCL

Question: Which results are given for O=C/C=C/c1ccc2c(c1)O[C@@H](CO)[C@H](c1ccc(O)c(O)c1)O2 [AMERICANIN A]?
Answer: Activity (HCT-116 [1]): 23.4%; Activity (HCT-116 [2]): 2%; Activity (HCT-116 [3]): 32.8%; Activity (HCT-116 [4]): Active; Activity (HCT-116 [5]): 47.4%; viability at 30 µM (HCT-116 [6]): 51.4%; Activity (HCT-116 [7]): 2.7%; Activity (HCT-116 [8]): 31.8%; Activity [9]: Active; Activity [10]: Active; Activity [11]: Active; inhibition [12]: inactive; IC50 (SW480): 27.4 µM; Activity (HCT-116 [13]): Dose-dependent effect
